Experimental data from ChEMBL document CHEMBL3244385, “Antitumor anthracycline antibiotics. Structure-activity and structure-cardiotoxicity relationships of rubidazone analogues” (J Med Chem, 1978).

Legend:
[1] = tested on: P388; test: In vivo antitumor activity against mouse P388 cells allografted in BDF/CDF mouse assessed as host survival time at 4 mg/kg, ip administered on days 1 to 9 relative to control; assay type: functional; conditions: route intraperitoneal
Method in brief: (§1)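 P-388 lymphocytic leukemia, 10⁶ cells injected ip into BDF or CDF mice on day 0; drug given ip daily on days 1-9 at the stated dose. Read-out T/C: average survival time of treated mice as percent of untreated controls. Assays run by NCI Drug Research and Development Program.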

[2] = tested on: P388; test: In vivo antitumor activity against mouse P388 cells allografted in BDF/CDF mouse assessed as host survival time at 0.125 mg/kg, ip administered on days 1 to 9 relative to control; assay type: functional; conditions: route intraperitoneal; method in brief: as §1
[3] = Dissociation constant, pKa of Ar-COOH group of the compound; assay type: physicochemical
[4] = species: Rattus norvegicus; test: Cardiotoxicity in rat ECG model relative to adriamycin; conditions: in vivo
[5] = species: Rattus norvegicus; test: Cardiotoxicity in rat ECG model; conditions: in vivo
[6] = tested on: P388; test: In vivo antitumor activity against mouse P388 cells allografted in BDF/CDF mouse assessed as host survival time at 2 mg/kg, ip administered on days 1 to 9 relative to control; assay type: functional; conditions: route intraperitoneal; method in brief: as §1
[7] = tested on: Calf thymus DNA; test: Binding affinity to calf thymus DNA assessed as change in melting temperature at 5 uM by spectrophotometer analysis; assay type: nucleic-acid assay; conditions: Bos taurus
Method in brief: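 Drug dissolved in Me2SO, diluted with buffer, then mixed with calf thymus DNA. Final mix: 0.01 M phosphate pH 7, 5×10^-5 M DNA, 5×10^-6 M drug, 10^-5 M EDTA, 5% Me2SO. Absorbance at 259 nm recorded every 30 s while heating at 18 °C/h. Tm is the midpoint of the corrected curve; the shift is taken against DNA alone.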

[8] = tested on: L1210; test: Inhibition of RNA synthesis in mouse L1210 cells; assay type: functional; conditions: read-out: ED50 (the source's name)
[9] = tested on: P388; test: In vivo antitumor activity against mouse P388 cells allografted in BDF/CDF mouse assessed as host survival time at 8 mg/kg, ip administered on days 1 to 9 relative to control; assay type: functional; conditions: route intraperitoneal; method in brief: as §1
[10] = Partition coefficient, log P of the compound; assay type: physicochemical; conditions: octanol/water
[11] = tested on: P388; test: In vivo antitumor activity against mouse P388 cells allografted in BDF/CDF mouse assessed as host survival time at 0.25 mg/kg, ip administered on days 1 to 9 relative to control; assay type: functional; conditions: route intraperitoneal; method in brief: as §1
[12] = tested on: L1210; test: Inhibition of DNA synthesis in mouse L1210 cells; assay type: functional; conditions: read-out: ED50 (the source's name)
[13] = tested on: P388; test: In vivo antitumor activity against mouse P388 cells allografted in BDF/CDF mouse assessed as host survival time at 0.5 mg/kg, ip administered on days 1 to 9 relative to control; assay type: functional; conditions: route intraperitoneal; method in brief: as §1
[14] = tested on: P388; test: In vivo antitumor activity against mouse P388 cells allografted in BDF/CDF mouse assessed as host survival time at 16 mg/kg, ip administered on days 1 to 9 relative to control; assay type: functional; conditions: route intraperitoneal; method in brief: as §1
[15] = tested on: P388; test: In vivo antitumor activity against mouse P388 cells allografted in BDF/CDF mouse assessed as host survival time at 1 mg/kg, ip administered on days 1 to 9 relative to control; assay type: functional; conditions: route intraperitoneal; method in brief: as §1

Row | Structure (SMILES) | T/C [1] | T/C [2] | pKa [3] | Ratio [4] | MCCD [5] | T/C [6] | ΔTm [7] | EC50 [8] | T/C [9] | logP [10] | T/C [11] | EC50 [12] | T/C [13] | T/C [14] | T/C [15]
1 | COc1cccc2c1C(=O)c1c(O)c3c(c(O)c1C2=O)C[C@@](O)(/C(C)=N/NC(=O)c1cccc([N+](=O)[O-])c1)C[C@@H]3O[C@H]1C[C@H](N)[C@H](O)[C@H](C)O1.Cl | 190% | 125% | 3.46 | 2.3 | 32 mg/kg | 172% | 10.5 °C | 2.3 µM | 202% | 0.76 | 130% | 3.2 µM | 130% | 72% | 146%
2 | COc1cccc2c1C(=O)c1c(O)c3c(c(O)c1C2=O)C[C@@](O)(/C(CO)=N/NC(=O)c1ccccc1)C[C@@H]3O[C@H]1C[C@H](N)[C@H](O)[C@H](C)O1.Cl | 172% | 103% | 4.19 | 2.4 | 32 mg/kg | 154% | 8.9 °C | 8.8 µM | 201% | 0.52 | 99% | 14 µM | 126% | 128% | 154%
3 | COc1cccc2c1C(=O)c1c(O)c3c(c(O)c1C2=O)C[C@@](O)(/C(C)=N/NC(=O)c1ccc(-c2ccccc2)cc1)C[C@@H]3O[C@H]1C[C@H](N)[C@H](O)[C@H](C)O1.Cl | 190% | 107% | 3.97 | 2.8 | 40 mg/kg | 163% | 10.3 °C | 1 µM | 98% | 3 | 134% | 1.9 µM | 138% | 63% | 157%
4 | COc1ccc(C(=O)N/N=C(\C)[C@]2(O)Cc3c(O)c4c(c(O)c3[C@@H](O[C@H]3C[C@H](N)[C@H](O)[C@H](C)O3)C2)C(=O)c2c(OC)cccc2C4=O)cc1.Cl | 211% | 119% | 4.47 | 1.8 | 24 mg/kg | 174% | 10.9 °C | 1.6 µM | 183% | 1.02 | 129% | 3.1 µM | 136% | 59% | 158%
5 | CCc1ccc(C(=O)N/N=C(\C)[C@]2(O)Cc3c(O)c4c(c(O)c3[C@@H](O[C@H]3C[C@H](N)[C@H](O)[C@H](C)O3)C2)C(=O)c2c(OC)cccc2C4=O)cc1.Cl | 175% | 111% | 4.35 | 1.5 | 20 mg/kg | 175% | 10.5 °C | 1.1 µM | 93% | 2.06 | 139% | 2.6 µM | 148% | 68% | 154%
6 | COc1cccc2c1C(=O)c1c(O)c3c(c(O)c1C2=O)C[C@@](O)(/C(C)=N/NC(=O)c1ccc(Cl)c(Cl)c1)C[C@@H]3O[C@H]1C[C@H](N)[C@H](O)[C@H](C)O1.Cl | 163% | 117% | 3.62 | 2.8 | 40 mg/kg | 175% | 11 °C | 1.7 µM | 81% | 2.46 | 137% | 2.1 µM | 157% | 54% | 166%
7 | CCCCOc1ccc(C(=O)N/N=C(\C)[C@]2(O)Cc3c(O)c4c(c(O)c3[C@@H](O[C@H]3C[C@H](N)[C@H](O)[C@H](C)O3)C2)C(=O)c2c(OC)cccc2C4=O)cc1.Cl | 127% | 115% | 4.23 | >= 3.4 | >= 48 mg kg-1 | 179% | 10.2 °C | 1.4 µM | 72% | 2.65 | 143% | 3.2 µM | 151% | 54% | 152%
8 | COc1cccc2c1C(=O)c1c(O)c3c(c(O)c1C2=O)C[C@@](O)(/C(C)=N/NC(=O)c1ccc(O)cc1)C[C@@H]3O[C@H]1C[C@H](N)[C@H](O)[C@H](C)O1.Cl | 161% | 115% | 4.52 | 1.5 | 20 mg/kg | 160% | 11.5 °C | 1.9 µM | 181% | 0.37 | 111% | 3.6 µM | 157% | 111% | 145%
9 | COc1cccc2c1C(=O)c1c(O)c3c(c(O)c1C2=O)C[C@@](O)(C(=O)CO)C[C@@H]3O[C@H]1C[C@H](N)[C@H](O)[C@H](C)O1.Cl [DOXORUBICIN HYDROCHLORIDE] | 77% |  |  | 1 | 11 mg/kg | 149% | 13.4 °C | 0.67 µM |  | 0.3 | 170% | 1.5 µM | 187% |  | 193%
10 | COc1cccc2c1C(=O)c1c(O)c3c(c(O)c1C2=O)C[C@@](O)(/C(CO)=N/NC(=O)c1ccc(Cl)c(Cl)c1)C[C@@H]3O[C@H]1C[C@H](N)[C@H](O)[C@H](C)O1.Cl | 202% | 116% | 3.62 | 1.4 | 20 mg/kg | 154% | 5.3 °C | 3.6 µM | 109% | 1.94 | 125% | 6.6 µM | 143% | 72% | 172%
11 | COc1cccc2c1C(=O)c1c(O)c3c(c(O)c1C2=O)C[C@@](O)(C(C)=O)C[C@@H]3O[C@H]1C[C@H](N)[C@H](O)[C@H](C)O1 [DAUNORUBICIN] | 83% |  |  | 1.3 | 14 mg/kg | 112% |  | 0.23 µM |  | 0.82 | 152% | 0.48 µM | 167% |  | 162%
